Source: paper PMC6471013 (Chemistry (Weinheim an Der Bergstrasse, Germany), 2018)
Read-outs that look alike come from different tables or passages of the source.

Columns and labels:
[1] = target: Recombinant human integrin αvβ3 receptor (Homo sapiens, UniProt P05106+P06756); assay type: binding; details: competition with biotinylated vitronectin for the isolated αvβ3 receptor
In short: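 Test compound competes with biotinylated vitronectin for binding to the αvβ3 receptor. IC50 is the concentration giving 50 % inhibition of vitronectin binding, estimated by curve fitting. Values are mean ± SD of duplicate determinations.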

[2] = test system: αvβ3‐expressing human renal cell carcinoma 786‐O cells; assay: Cell antiproliferative assay, 96 h, with or without elastase; assay type: cell-based; details: 786-0, 96 h
In short: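 786‐O renal carcinoma cells (αvβ3-positive) exposed to test compound for 96 h, with or without 50 nm elastase from human leukocytes. IC50 taken as the concentration giving 50 % inhibition of cell viability. Samples run in triplicate.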

Chain of Recombinant human integrin αvβ3 receptor (P06756 31-992 limits assumed): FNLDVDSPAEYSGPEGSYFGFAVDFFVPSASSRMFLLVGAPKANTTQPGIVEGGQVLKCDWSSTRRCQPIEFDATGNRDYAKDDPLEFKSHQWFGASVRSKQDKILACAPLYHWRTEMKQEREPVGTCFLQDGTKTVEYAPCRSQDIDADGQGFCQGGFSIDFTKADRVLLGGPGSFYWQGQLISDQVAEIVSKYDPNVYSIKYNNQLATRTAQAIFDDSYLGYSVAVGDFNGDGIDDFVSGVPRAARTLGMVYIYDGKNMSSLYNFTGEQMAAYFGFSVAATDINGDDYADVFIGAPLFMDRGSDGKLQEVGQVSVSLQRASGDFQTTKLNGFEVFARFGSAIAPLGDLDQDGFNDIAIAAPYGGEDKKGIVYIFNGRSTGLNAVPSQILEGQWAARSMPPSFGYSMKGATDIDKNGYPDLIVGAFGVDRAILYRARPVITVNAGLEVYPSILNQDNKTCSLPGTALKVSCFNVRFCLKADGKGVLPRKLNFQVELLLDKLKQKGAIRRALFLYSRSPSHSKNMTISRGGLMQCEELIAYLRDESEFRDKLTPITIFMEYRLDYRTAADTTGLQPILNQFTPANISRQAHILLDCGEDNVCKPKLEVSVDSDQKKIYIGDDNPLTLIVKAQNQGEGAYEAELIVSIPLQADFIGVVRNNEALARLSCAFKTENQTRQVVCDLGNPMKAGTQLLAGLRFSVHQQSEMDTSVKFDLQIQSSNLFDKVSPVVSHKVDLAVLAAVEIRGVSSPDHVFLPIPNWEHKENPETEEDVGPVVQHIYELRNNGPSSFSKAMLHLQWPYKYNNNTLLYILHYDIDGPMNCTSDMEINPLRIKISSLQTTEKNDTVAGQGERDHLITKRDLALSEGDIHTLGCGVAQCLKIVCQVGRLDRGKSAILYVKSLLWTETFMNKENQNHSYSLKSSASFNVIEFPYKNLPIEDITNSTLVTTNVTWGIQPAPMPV
Chain of Recombinant human integrin αvβ3 receptor (P05106 27-718 limits assumed): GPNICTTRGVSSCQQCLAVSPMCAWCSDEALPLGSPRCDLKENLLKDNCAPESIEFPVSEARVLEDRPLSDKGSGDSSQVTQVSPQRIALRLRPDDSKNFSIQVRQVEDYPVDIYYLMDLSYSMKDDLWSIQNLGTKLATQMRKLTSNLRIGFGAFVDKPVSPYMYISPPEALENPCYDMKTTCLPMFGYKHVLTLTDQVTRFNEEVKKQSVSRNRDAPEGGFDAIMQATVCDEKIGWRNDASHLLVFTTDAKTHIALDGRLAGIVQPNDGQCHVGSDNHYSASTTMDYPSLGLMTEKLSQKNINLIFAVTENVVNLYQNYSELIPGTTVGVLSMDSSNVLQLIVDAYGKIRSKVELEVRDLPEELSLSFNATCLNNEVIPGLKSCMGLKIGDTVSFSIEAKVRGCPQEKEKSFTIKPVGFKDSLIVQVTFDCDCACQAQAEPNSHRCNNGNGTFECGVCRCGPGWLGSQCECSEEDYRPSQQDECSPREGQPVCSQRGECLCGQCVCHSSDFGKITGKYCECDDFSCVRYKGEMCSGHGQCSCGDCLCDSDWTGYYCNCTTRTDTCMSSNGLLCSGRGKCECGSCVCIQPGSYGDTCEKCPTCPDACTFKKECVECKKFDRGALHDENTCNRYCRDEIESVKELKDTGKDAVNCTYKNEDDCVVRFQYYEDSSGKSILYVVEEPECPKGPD

| αvβ3 integrin binding IC50, in words [1] | IC50 ([2]; read-out: IC50, added elastase NO) [nM] | IC50 ([2]; read-out: IC50, added elastase YES) [nM] | Structure (SMILES) |
| --- | --- | --- | --- |
| low‐nanomolar | – | – | CN1C(=CC=CC=CC2=[N+](CCCCCC(=O)NCc3ccc(CN4C(=O)[C@@H]5CC(=O)N[C@@H](CCCNC(=N)N)C(=O)NCC(=O)N[C@@H](CC(=O)O)C(=O)NC[C@@H]4C(=O)N5)cc3)c3ccc(S(=O)(=O)[O-])cc3C2(C)C)C(C)(C)c2cc(S(=O)(=O)O)ccc21 [compound 2, cyclo(DKP‐RGD)‐sCy5] |
| – | 35.8 ± 16.7 | 29.5 ± 7.6 | CC(=O)O[C@H]1C(=O)[C@@]2(C)[C@H]([C@H](OC(=O)c3ccccc3)[C@]3(O)C[C@H](OC(=O)[C@H](O)[C@@H](NC(=O)c4ccccc4)c4ccccc4)C(C)=C1C3(C)C)[C@]1(OC(C)=O)CO[C@@H]1C[C@@H]2O [compound 12, Paclitaxel] |
| micromolar | – | – | N=C(N)NCCC[C@@H]1NC(=O)C[C@@H]2NC(=O)[C@@H](CNC(=O)[C@H](CC(=O)O)NC(=O)CCNC1=O)N(Cc1ccccc1)C2=O [compound 3, cyclo(DKP‐RβAD)] |
